Screens from PubChem BioAssay.
Casp6 inh: human caspase-6 inhibitors, primary screen, biochemical, VEID-R110 fluorescence, single point, set 2 | purified caspase-6, Z-VEID-R110 cleavage fluorescence | P55212 | 350,000 tested, 0.53% active | AID 686996, 2013 | inhibition, % at 12.5 µM;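 active means mean inhibition across replicates at least about 35%, with every replicate also reaching that limit, limit read from the data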;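 further: 0% = median of neutral control wells and 100% = no fluorescence left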
Target sequence (P55212 24-179 limits assumed): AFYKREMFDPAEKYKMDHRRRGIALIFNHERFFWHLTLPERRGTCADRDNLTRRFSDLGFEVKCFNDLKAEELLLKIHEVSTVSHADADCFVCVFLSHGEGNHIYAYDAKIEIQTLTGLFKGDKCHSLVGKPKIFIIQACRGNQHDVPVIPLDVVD
Target sequence (P55212 194-293 limits assumed): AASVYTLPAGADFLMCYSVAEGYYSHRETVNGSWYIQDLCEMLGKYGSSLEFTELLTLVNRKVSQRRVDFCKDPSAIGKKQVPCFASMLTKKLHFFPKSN
HCV NS3 hel inh: inhibitors of HCV NS3 helicase, primary screen, biochemical, Cy5 molecular beacon fluorescence; Hepatitis C virus NS3 helicase; NS3 helicase DNA unwinding; inhibition, % at 10.9 µM; 290,000 tested, 0.56% active;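 active means inhibition above the mean of all tested compounds plus 3 SD, set per campaign, cut at about 35% in these data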;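 further: 0% = DMSO wells and 100% = thioflavine S control wells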
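Assay system – hepatitis C virus NS3 helicase domain fragment enzyme · Buffer or medium – MOPS pH 6.5, MgCl2, DTT, Tween20, BSA · Reagent – Cy5/quencher beacon DNA duplex and ATP to start · Compound – single 10.9 µM dose · Timing – 1 h at 25 °C · Technique – Cy5 beacon fluorescence read at start and 1 h · Measure – % inhibition of unwinding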
NSD2 HMT inh: NSD2 histone methyltransferase inhibitors, primary screen, biochemical, AlphaScreen, single concentration, set 2. Histone-lysine N-methyltransferase NSD2 (Homo sapiens), O96028. NSD2 peptide methylation, 120 min. inhibition, % at 12.5 µM. 310,000 tested, 0.54% active. AID 743445, 2014
DNMT1 block: human DNMT1 methyltransferase inhibitors, primary screen, biochemical, molecular beacon, fluorescence, HinP1I cleavage, uHTS; inhibition (reported as % activation of signal), % at 10 µM; 360,000 tested, 0.83% active; AID 588458, 2011
* marks the source's active call; other numbers are inactive results. This is a sample that favours compounds with a hit; in the whole collection about 1.5% have one here. Unless noted, no stated cut-off is given here; in the data, active means inhibition above about 50%; inactive means the rest.

Cc1cc(C)n2nc(SCC(=O)N3CCC(C(=O)O)CC3)nc2n1 was read as Casp6 inh -7, NSD2 HMT inh -2 and DNMT1 block 4.
Screening CC(C)C#Cc1ccc2c(c1)O[C@H](CN(C)Cc1cccnc1)[C@@H](C)CN([C@@H](C)CO)S2(=O)=O returned Casp6 inh -1.
C[C@@H]1CN([C@@H](C)CO)C(=O)c2cc(NC(=O)Nc3cccc4ccccc34)ccc2O[C@H]1CN(C)Cc1ccc(-c2ccccc2)cc1 was read as Casp6 inh -2.
For CCS(=O)(=O)c1ccc(N=Nc2ccc(O)c3ncccc23)c(OC)c1 the results were HCV NS3 hel inh -9, NSD2 HMT inh 24 and DNMT1 block -8.
`O=C(CN1C(=O)NC2(CCOc3ccccc32)C1=O)c1ccc(Br)cc1` (stereo not drawn) gave Casp6 inh 3, HCV NS3 hel inh -2, NSD2 HMT inh 2 and DNMT1 block 1.
For C[C@H](CO)N1C[C@H](C)[C@H](CN(C)S(=O)(=O)c2ccc(C(F)(F)F)cc2)OCc2ccccc2-c2c(n(C)c3ccccc23)C1=O the results were Casp6 inh -4.
Screening O=C1CC(C(=O)Nc2ccc(Br)cc2)C2(CCCC2)O1 (stereo not drawn) returned Casp6 inh 39*, HCV NS3 hel inh -2 and NSD2 HMT inh 4.
CCc1ccc(S(=O)(=O)/N=C2\C=C(NS(=O)(=O)c3ccccc3)C(=O)c3ccccc32)cc1 was read as Casp6 inh 49*, HCV NS3 hel inh -7, NSD2 HMT inh 128* and DNMT1 block -14.
`C/C=C/c1ccc(C2[C@@H]3CN(S(=O)(=O)c4ccccc4C)C[C@H]2N3)cc1` (stereo partly drawn) gave Casp6 inh -1.
`Nc1ccc2ccccc2c1[N+](=O)[O-]` gave Casp6 inh -1 and DNMT1 block -4.
Screening C[C@@H]1CN([C@H](C)CO)S(=O)(=O)c2ccc(-c3ccccc3)cc2O[C@@H]1CN(C)C(=O)C1CCCCC1 returned Casp6 inh -2.
Screening CC(NC(=O)CN1c2cccc3cccc(c23)S1(=O)=O)c1ccc(S(N)(=O)=O)cc1 (stereo not drawn) returned Casp6 inh 56*, NSD2 HMT inh 3 and DNMT1 block -6.
Screening C=CCC(NCc1ccccc1)c1ccc(Cl)cc1 (stereo not drawn) returned Casp6 inh 54*, HCV NS3 hel inh -5, NSD2 HMT inh -10 and DNMT1 block 3.
`C[C@H]1CN([C@@H](C)CO)C(=O)c2cc(-c3cccc(C(=O)N(C)C)c3)cnc2O[C@@H]1CN(C)S(=O)(=O)c1ccccc1` gave Casp6 inh -6.
Screening CO[C@H]1CN(C)C(=O)c2ccc(NC(=O)c3cc(C)on3)cc2OC[C@H](C)N(C)C[C@@H]1C returned Casp6 inh -4.
Screening CCN1CCCC1CNC(=O)c1ccc2c(c1)N(Cc1ccccc1F)C(=O)c1ccccc1S2(=O)=O (stereo not drawn) returned Casp6 inh -16, HCV NS3 hel inh -25, NSD2 HMT inh 15 and DNMT1 block -2.
Screening CCN(C(=O)COC(=O)CNC(=O)c1ccc(C)cc1)c1c(N)n(Cc2ccccc2)c(=O)[nH]c1=O returned Casp6 inh 4, NSD2 HMT inh 122* and DNMT1 block 1.
`O=C(OCC(=O)N1CCN(C(=O)c2ccco2)CC1)c1cc(-c2ccco2)nc2ccccc12` gave Casp6 inh 22, HCV NS3 hel inh 6, NSD2 HMT inh 2 and DNMT1 block 97*.
`Nc1ccc(Cc2ccc(N)c(C(=O)O)c2)cc1C(=O)O` gave Casp6 inh 44*, HCV NS3 hel inh 0, NSD2 HMT inh 8 and DNMT1 block 0.
Screening O=C1NC[C@@H](CCCCN2CCN(CCc3ccc(O)cc3)C(=O)C2=O)N(CCc2ccc(O)cc2)C1=O returned Casp6 inh 40*.
For COc1ccc(S(=O)(=O)NCC2CCCO2)cc1Cl (stereo not drawn) the results were Casp6 inh 0, HCV NS3 hel inh -2, NSD2 HMT inh -3 and DNMT1 block 10.
CCN1/C(=C/C=C/C=C/C=C/c2sc3ccccc3[n+]2CC)Sc2ccccc21 was read as HCV NS3 hel inh -59, NSD2 HMT inh 4 and DNMT1 block 81*.
Screening CCOc1ccccc1C(=O)NCc1ccc2c(c1)OCO2 returned HCV NS3 hel inh -3, NSD2 HMT inh -1 and DNMT1 block 1.
O=C(NC1CCCCC1)[C@H]1[C@H](CO)[C@H]2Cn3c(cccc3=O)[C@@H]1N2CC1CCCC1 was read as Casp6 inh 0.
Screening COc1cc2c(cc1OC)/C(=C/C(=O)c1ccc(F)cc1)NCC2 returned Casp6 inh 44*, HCV NS3 hel inh 3, NSD2 HMT inh 11 and DNMT1 block -6.
`N#C/C(=C/c1ccc(O)c(O)c1)C(=O)NCc1ccc(Cl)cc1` gave Casp6 inh 35*, HCV NS3 hel inh 5, NSD2 HMT inh 78* and DNMT1 block 0.
Screening Cc1ccc(S(=O)(=O)OCC(=O)Nc2ccc(C(=O)O)c(O)c2)cc1 returned Casp6 inh 79* and DNMT1 block 46.
COc1cc(/C=C2\C(=N)N3N=C(S(C)(=O)=O)SC3=NC2=O)ccc1OC(=O)c1ccco1 was read as Casp6 inh 41*, HCV NS3 hel inh 7, NSD2 HMT inh 48 and DNMT1 block 20.
COCCCNc1nc2nonc2nc1N1CCN2CCCC2C1 (stereo not drawn) was read as Casp6 inh 0, HCV NS3 hel inh 3, NSD2 HMT inh -2 and DNMT1 block 4.
Screening C[C@H]1CN([C@@H](C)CO)C(=O)c2cc(NS(C)(=O)=O)ccc2O[C@H]1CN(C)C(=O)Nc1cccc2ccccc12 returned Casp6 inh 0.
`Cc1ccc(NC(=O)c2ccc(OC(=O)CCN3C(=O)c4ccccc4C3=O)cc2)cc1` gave HCV NS3 hel inh 16, NSD2 HMT inh 4 and DNMT1 block 50*.
CC(C)CNC(=O)C1(C)CCCCCN1C(=O)c1cccnc1 (stereo not drawn) was read as Casp6 inh 56*, NSD2 HMT inh 2 and DNMT1 block 4.
Screening CC(C)NC(=O)N(C)C[C@@H]1Oc2c(NC(=O)CCCCCC(=O)Nc3ccccc3N)cccc2C(=O)N([C@@H](C)CO)C[C@H]1C returned Casp6 inh 0.
Screening O=C(c1ccccc1F)N1C[C@H]2[C@@H](c3ccccc31)[C@@H](CO)N2C(=O)C1CCCC1 returned Casp6 inh -2.
`CC1CCCC(NC(=O)c2ccc3c(SCC(=O)O)c4c(nc3c2)CCC4)C1C` (stereo not drawn) gave Casp6 inh 43*, HCV NS3 hel inh 4 and DNMT1 block -1.
